Experimental data: ChEMBL document CHEMBL1629696, “Identification of a novel transposon (Tn6072) and a truncated staphylococcal cassette chromosome mec element in methicillin-resistant Staphylococcus aureus ST239” (2010)

Tests used:
Format in all cases: functional
Staphylococcus aureus [1] = assay: Antimicrobial activity against methicillin-resistant Staphylococcus aureus 16689 by broth dilution method
How it was run: (§1)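 Oxacillin MIC by broth dilution per CLSI guidelines, on clinical MRSA isolates collected March 2004–June 2005 at a county hospital in Braşov, Romania. Bacterial suspensions were incubated 24 h at 37°C and growth was read as OD600. S. aureus MRSA252 and MSSA476 served as positive and negative controls.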

Staphylococcus aureus [2] = assay: Antimicrobial activity against methicillin-resistant Staphylococcus aureus 16683 by broth dilution method; how it was run: as §1
Staphylococcus aureus [3] = assay: Antimicrobial activity against methicillin-resistant Staphylococcus aureus 16651 by broth dilution method; how it was run: as §1
Staphylococcus aureus [4] = assay: Antimicrobial activity against methicillin-resistant Staphylococcus aureus 16692 by broth dilution method; how it was run: as §1
Staphylococcus aureus [5] = assay: Antimicrobial activity against methicillin-resistant Staphylococcus aureus 16653 by broth dilution method; how it was run: as §1
Staphylococcus aureus [6] = assay: Antimicrobial activity against methicillin-resistant Staphylococcus aureus 16678 by broth dilution method; how it was run: as §1
Staphylococcus aureus [7] = assay: Antimicrobial activity against methicillin-resistant Staphylococcus aureus 16704 by broth dilution method; how it was run: as §1
Staphylococcus aureus [8] = assay: Antimicrobial activity against methicillin-resistant Staphylococcus aureus 16674 by broth dilution method; how it was run: as §1
Staphylococcus aureus [9] = assay: Antimicrobial activity against methicillin-resistant Staphylococcus aureus 16698 by broth dilution method; how it was run: as §1
Staphylococcus aureus [10] = assay: Antimicrobial activity against methicillin-resistant Staphylococcus aureus 16691 by broth dilution method; how it was run: as §1
Staphylococcus aureus [11] = assay: Antimicrobial activity against methicillin-resistant Staphylococcus aureus 16696 by broth dilution method; how it was run: as §1
Staphylococcus aureus [12] = assay: Antimicrobial activity against methicillin-resistant Staphylococcus aureus 16672 by broth dilution method; how it was run: as §1
Staphylococcus aureus [13] = assay: Antimicrobial activity against methicillin-resistant Staphylococcus aureus 16677 by broth dilution method; how it was run: as §1
Staphylococcus aureus [14] = assay: Antimicrobial activity against methicillin-resistant Staphylococcus aureus 16671 by broth dilution method; how it was run: as §1
Staphylococcus aureus [15] = assay: Antimicrobial activity against methicillin-resistant Staphylococcus aureus 16695 by broth dilution method; how it was run: as §1
Staphylococcus aureus [16] = assay: Antimicrobial activity against methicillin-resistant Staphylococcus aureus 16708 by broth dilution method; how it was run: as §1
Staphylococcus aureus [17] = assay: Antimicrobial activity against methicillin-resistant Staphylococcus aureus 16680 by broth dilution method; how it was run: as §1
Staphylococcus aureus [18] = assay: Antimicrobial activity against methicillin-resistant Staphylococcus aureus 16688 by broth dilution method; how it was run: as §1
Staphylococcus aureus [19] = assay: Antimicrobial activity against methicillin-resistant Staphylococcus aureus 16676 by broth dilution method; how it was run: as §1
Staphylococcus aureus [20] = assay: Antimicrobial activity against methicillin-resistant Staphylococcus aureus 16670 by broth dilution method; how it was run: as §1
Staphylococcus aureus [21] = assay: Antimicrobial activity against methicillin-resistant Staphylococcus aureus 16645 by broth dilution method; how it was run: as §1
Staphylococcus aureus [22] = assay: Antimicrobial activity against methicillin-resistant Staphylococcus aureus 16703 by broth dilution method; how it was run: as §1
Staphylococcus aureus [23] = assay: Antimicrobial activity against methicillin-resistant Staphylococcus aureus 16700 by broth dilution method; how it was run: as §1
Staphylococcus aureus [24] = assay: Antimicrobial activity against methicillin-resistant Staphylococcus aureus 16656 by broth dilution method; how it was run: as §1
Staphylococcus aureus [25] = assay: Antimicrobial activity against methicillin-resistant Staphylococcus aureus 16687 by broth dilution method; how it was run: as §1
Staphylococcus aureus [26] = assay: Antimicrobial activity against methicillin-resistant Staphylococcus aureus 16684 by broth dilution method; how it was run: as §1
Staphylococcus aureus [27] = assay: Antimicrobial activity against methicillin-resistant Staphylococcus aureus 16658 by broth dilution method; how it was run: as §1
Staphylococcus aureus [28] = assay: Antimicrobial activity against methicillin-resistant Staphylococcus aureus HDG2 by broth dilution method
Staphylococcus aureus [29] = assay: Antimicrobial activity against methicillin-resistant Staphylococcus aureus 16652 by broth dilution method; how it was run: as §1
Staphylococcus aureus [30] = assay: Antimicrobial activity against methicillin-resistant Staphylococcus aureus 16702 by broth dilution method; how it was run: as §1
Staphylococcus aureus [31] = assay: Antimicrobial activity against methicillin-resistant Staphylococcus aureus 16699 by broth dilution method; how it was run: as §1
Staphylococcus aureus [32] = assay: Antimicrobial activity against methicillin-resistant Staphylococcus aureus 16686 by broth dilution method; how it was run: as §1
Staphylococcus aureus [33] = assay: Antimicrobial activity against methicillin-resistant Staphylococcus aureus 16679 by broth dilution method; how it was run: as §1
Staphylococcus aureus [34] = assay: Antimicrobial activity against methicillin-resistant Staphylococcus aureus 16646 by broth dilution method; how it was run: as §1
Staphylococcus aureus [35] = assay: Antimicrobial activity against methicillin-resistant Staphylococcus aureus 16666 by broth dilution method; how it was run: as §1
Staphylococcus aureus [36] = assay: Antimicrobial activity against methicillin-resistant Staphylococcus aureus 85/2082 by broth dilution method

Measured: MIC

Cc1onc(-c2ccccc2)c1C(=O)N[C@@H]1C(=O)N2[C@@H]1SC(C)(C)[C@@H]2C(=O)O [OXACILLIN]
64 µg/mL: Staphylococcus aureus [28]
8 µg/mL: Staphylococcus aureus [12]
16 µg/mL: Staphylococcus aureus [36]
> 512 µg/mL: Staphylococcus aureus [21]
256 µg/mL: Staphylococcus aureus [2] | Staphylococcus aureus [4] | Staphylococcus aureus [6] | Staphylococcus aureus [8] | Staphylococcus aureus [10] | Staphylococcus aureus [13] | Staphylococcus aureus [16] | Staphylococcus aureus [22] | Staphylococcus aureus [26] | Staphylococcus aureus [27] | Staphylococcus aureus [31] | Staphylococcus aureus [35]
512 µg/mL: all other assays above
